Published values from different studies.
Each line is one published result; the experiments were not run side by side.
CNR1: Cannabinoid receptor 1 (CNR1, Homo sapiens, UniProt P21554)
HTR2A: 5-hydroxytryptamine receptor 2A (HTR2A, Homo sapiens, UniProt P28223)
SRD5A1: 3-oxo-5-alpha-steroid 4-dehydrogenase 1 (SRD5A1, Homo sapiens, UniProt P18405)

SMILES | target | test | system | setting | inhibition
Cc1cc(F)cc2c(CCC(=O)N[C@@H]3C(=O)NC[C@H]3O)c(-c3ccc(F)cc3)[nH]c12 | CNR1 | cell-free assay | – | 10 µM | -2%
CC[N+]1(C)CCc2cc(OC)c(OC)c3c2C1Cc1cccc(OC)c1-3 (stereo not drawn) | HTR2A | ligand displacement, radioligand | – | 10 µM | 3%
CCN1/C(=C/C(C)=O)Sc2ccc(F)cc21 | Endothelin-1 receptor (EDNRA, Homo sapiens, UniProt P25101) | ligand displacement, radioligand | – | 10 µM | 9.86%
CC(=O)Oc1ccc(C=CC(=O)O)cc1OC(C)=O | SRD5A1 | enzyme activity in cells, inhibitor | HaCaT | 50 µM | 12.2%
COc1cc2c3c(c1OC)-c1c(OC)ccc(N4CCOCC4)c1CC3N(C)CC2 (stereo not drawn) | HTR2A | ligand displacement, radioligand | – | 10 µM | 49%
COC(=O)C=Cc1ccc(OC(C)=O)c(OC)c1 | SRD5A1 | enzyme activity in cells, inhibitor | HaCaT | 50 µM | 26.4%
Cc1cc(O)c(-c2ccc([C@@H](C)CN(C)C)cc2)c2c1[nH]c(=O)c1sccc12 | Serine/threonine-protein kinase A-Raf (ARAF, Homo sapiens, UniProt P10398) | enzyme activity, inhibitor | – | 0.1 µM, lysate | -26%
O=C(O)/C=C/c1ccc(O)c(O)c1 | SRD5A1 | enzyme activity in cells, inhibitor | HaCaT | 50 µM | 6.07%
NC/C(=C\F)COc1cccc(Cn2c(=S)[nH]c(=O)c3[nH]cnc32)c1 | CNR1 | ligand displacement, radioligand | – | 10 µM | < 50%
